Results as given in ChEMBL document CHEMBL1151697, “Synthesis and structure-activity relationships for biphenyl H3 receptor antagonists with moderate anti-cholinesterase activity” (Bioorg Med Chem, 2008).
Calls of active or inactive are those of the source. No cut-off for these calls is given here.

What was measured:
Histamine H3 receptor [1] = target: T1, Histamine H3 receptor (Homo sapiens, UniProt Q9Y5N1); assay: Displacement of [3H]RAMHA from human histamine H3 receptor expressed in SK-N-MC cells; type: cell-based
T1 sequence (Q9Y5N1 whole entry): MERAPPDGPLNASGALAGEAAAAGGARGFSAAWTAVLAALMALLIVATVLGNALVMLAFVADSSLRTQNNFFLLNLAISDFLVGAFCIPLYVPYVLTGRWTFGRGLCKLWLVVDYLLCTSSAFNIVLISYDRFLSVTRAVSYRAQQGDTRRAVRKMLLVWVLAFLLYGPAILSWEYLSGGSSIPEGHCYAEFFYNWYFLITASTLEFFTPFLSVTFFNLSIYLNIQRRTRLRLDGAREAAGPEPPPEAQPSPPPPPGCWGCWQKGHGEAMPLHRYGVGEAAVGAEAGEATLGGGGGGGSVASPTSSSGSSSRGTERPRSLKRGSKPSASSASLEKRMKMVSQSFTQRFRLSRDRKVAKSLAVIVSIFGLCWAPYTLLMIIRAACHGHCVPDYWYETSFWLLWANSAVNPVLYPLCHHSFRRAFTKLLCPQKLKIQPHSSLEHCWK
Procedure, shortened: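 SK-N-MC membranes bearing human H3 incubated 60 min at room temperature with 0.5 nM [3H]-(R)-α-methylhistamine and competitor (0.01 nM to 10 µM). Rapid filtration, two washes in ice-cold 50 mM Tris–HCl/5 mM EDTA. Nonspecific binding with 10 µM histamine. pKi via Cheng–Prusoff; means of 4–6 experiments.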

[2] = target: Histamine H3 receptor (Cavia porcellus) (UniProt Q9JI35); assay: Antagonist activity at histamine H3 receptor in electrically-stimulated guinea pig ileum assessed as inhibition of (R)-alpha-methylhistamine-induced twitch contraction in presence of 1 uM mepyramine; type: functional, tissue-based
Chain of Histamine H3 receptor (Cavia porcellus) (Q9JI35 whole entry): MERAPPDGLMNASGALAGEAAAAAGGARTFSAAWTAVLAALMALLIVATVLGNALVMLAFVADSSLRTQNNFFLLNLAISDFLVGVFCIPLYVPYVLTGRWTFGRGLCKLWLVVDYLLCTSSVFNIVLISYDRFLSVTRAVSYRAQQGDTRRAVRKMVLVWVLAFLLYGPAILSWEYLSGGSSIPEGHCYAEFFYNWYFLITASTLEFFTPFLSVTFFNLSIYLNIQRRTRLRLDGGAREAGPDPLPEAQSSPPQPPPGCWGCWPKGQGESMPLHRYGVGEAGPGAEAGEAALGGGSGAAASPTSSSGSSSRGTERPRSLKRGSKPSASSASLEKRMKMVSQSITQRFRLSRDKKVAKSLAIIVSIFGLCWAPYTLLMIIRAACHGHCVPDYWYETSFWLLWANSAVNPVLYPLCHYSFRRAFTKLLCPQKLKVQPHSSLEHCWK
Procedure, shortened: (§1)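 Guinea-pig ileum, electrically stimulated (0.1 Hz, 1 ms, submaximal voltage). Twitch inhibition by cumulative (R)-α-methylhistamine (1 nM to 1 µM) with 1 µM mepyramine present. Compounds tested at 1 nM to 30 µM. Potency as pKB from Furchgott's equation, or as pD2′ (Van Rossum) for non-surmountable antagonism.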

[3] = target: Histamine H2 receptor (Cavia porcellus) (UniProt P47747); assay: Antagonist activity at histamine H2 receptor in guinea pig atrium assessed as changes in rate of spontaneous beat at upto 3 uM; type: functional, tissue-based; conditions: Cardiac atrium
Chain of Histamine H2 receptor (Cavia porcellus) (P47747 whole entry): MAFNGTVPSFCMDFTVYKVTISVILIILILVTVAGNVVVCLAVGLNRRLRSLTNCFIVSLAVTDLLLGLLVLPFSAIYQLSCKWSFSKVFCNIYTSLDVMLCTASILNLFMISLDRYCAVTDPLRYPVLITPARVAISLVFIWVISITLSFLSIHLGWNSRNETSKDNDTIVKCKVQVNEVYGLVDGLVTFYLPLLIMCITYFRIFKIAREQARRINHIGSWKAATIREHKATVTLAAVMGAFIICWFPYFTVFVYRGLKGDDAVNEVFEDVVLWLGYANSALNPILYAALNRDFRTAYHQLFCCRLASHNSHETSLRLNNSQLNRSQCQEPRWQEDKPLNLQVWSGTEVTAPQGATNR
Procedure, shortened: (§2)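 Guinea-pig atria (H2) in Ringer–Locke at 31 °C (mM: NaCl 154.0, KCl 5.6, CaCl2 1.08, NaHCO3 5.95, glucose 11.1), gassed 95% O2–5% CO2. Spontaneous beating rate recorded by cardiotachograph. Cumulative dimaprit curves (0.1–100 µM) run without and with compound up to 10 µM. Affinity given as pKB by Furchgott, or as pD2′ by Van Rossum if non-surmountable.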

SK-N-MC [4] = assay: Cytotoxicity against human SK-N-MC cells at 1 uM after 6 hrs by MTT test; type: functional, cell-based
Procedure, shortened: (§3)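 MTT viability test: SK-N-MC cells held 6 h with compound (1–10 µM) or vehicle. MTT (5 mg/ml stock) added for 3 h, cells washed in PBS, formazan dissolved in 0.1 N HCl in isopropanol, absorbance read at 570 nm. Viability given relative to control.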

Histamine H4 receptor [5] = target: T2, Histamine H4 receptor (Homo sapiens, UniProt Q9H3N8); assay: Displacement of [3H]histamine from human histamine H4 receptor expressed in SK-N-MC cells at upto 10 uM
T2 sequence (Q9H3N8 whole entry): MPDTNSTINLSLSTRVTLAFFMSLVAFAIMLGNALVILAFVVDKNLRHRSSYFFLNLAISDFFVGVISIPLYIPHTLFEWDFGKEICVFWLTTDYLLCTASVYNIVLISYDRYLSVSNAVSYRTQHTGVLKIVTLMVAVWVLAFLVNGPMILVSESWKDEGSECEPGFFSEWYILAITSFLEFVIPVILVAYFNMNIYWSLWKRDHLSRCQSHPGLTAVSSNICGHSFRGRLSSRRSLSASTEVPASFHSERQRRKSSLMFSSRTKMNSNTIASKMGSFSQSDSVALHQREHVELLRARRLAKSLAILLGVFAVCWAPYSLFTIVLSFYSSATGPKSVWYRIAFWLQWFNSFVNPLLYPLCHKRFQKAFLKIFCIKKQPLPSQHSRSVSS

Histamine H3 receptor [6] = target: Histamine H3 receptor (Rattus norvegicus, UniProt Q9QYN8); assay: Displacement of [3H]RAMHA from histamine H3 receptor in Wistar rat brain membrane; type: cell membranes
Chain of Histamine H3 receptor (Rattus norvegicus, UniProt Q9QYN8) (Q9QYN8 whole entry): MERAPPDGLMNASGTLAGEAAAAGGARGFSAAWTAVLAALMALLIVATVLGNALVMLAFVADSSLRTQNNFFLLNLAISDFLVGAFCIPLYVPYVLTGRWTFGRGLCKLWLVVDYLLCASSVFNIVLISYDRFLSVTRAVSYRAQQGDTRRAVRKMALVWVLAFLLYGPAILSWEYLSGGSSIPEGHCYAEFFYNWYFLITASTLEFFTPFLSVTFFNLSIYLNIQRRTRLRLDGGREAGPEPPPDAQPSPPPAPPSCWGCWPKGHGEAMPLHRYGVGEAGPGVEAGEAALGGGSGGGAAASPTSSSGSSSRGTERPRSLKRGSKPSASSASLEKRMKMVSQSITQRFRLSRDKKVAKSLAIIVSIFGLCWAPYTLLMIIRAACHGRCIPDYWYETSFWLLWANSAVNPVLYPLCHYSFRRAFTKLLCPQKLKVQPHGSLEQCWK
Procedure, shortened: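 Membranes from male Wistar rat brain (150–200 g) incubated 45 min with 0.5 nM [3H]RAMHA and compound (0.03 nM to 10 µM) in 50 mM Tris–HCl pH 7.4, 50 mM NaCl, 0.5 mM EDTA. Vacuum filtration, two ice-cold buffer rinses. Nonspecific binding set with 10 µM thioperamide. pKi by Cheng–Prusoff.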

[7] = target: T3, Acetylcholinesterase (Rattus norvegicus) (UniProt P37136); assay: Inhibition of acetylcholinesterase in Wistar rat brain homogenate at upto 10 uM by Ellman's method; type: tissue-based
T3 sequence (whole entry): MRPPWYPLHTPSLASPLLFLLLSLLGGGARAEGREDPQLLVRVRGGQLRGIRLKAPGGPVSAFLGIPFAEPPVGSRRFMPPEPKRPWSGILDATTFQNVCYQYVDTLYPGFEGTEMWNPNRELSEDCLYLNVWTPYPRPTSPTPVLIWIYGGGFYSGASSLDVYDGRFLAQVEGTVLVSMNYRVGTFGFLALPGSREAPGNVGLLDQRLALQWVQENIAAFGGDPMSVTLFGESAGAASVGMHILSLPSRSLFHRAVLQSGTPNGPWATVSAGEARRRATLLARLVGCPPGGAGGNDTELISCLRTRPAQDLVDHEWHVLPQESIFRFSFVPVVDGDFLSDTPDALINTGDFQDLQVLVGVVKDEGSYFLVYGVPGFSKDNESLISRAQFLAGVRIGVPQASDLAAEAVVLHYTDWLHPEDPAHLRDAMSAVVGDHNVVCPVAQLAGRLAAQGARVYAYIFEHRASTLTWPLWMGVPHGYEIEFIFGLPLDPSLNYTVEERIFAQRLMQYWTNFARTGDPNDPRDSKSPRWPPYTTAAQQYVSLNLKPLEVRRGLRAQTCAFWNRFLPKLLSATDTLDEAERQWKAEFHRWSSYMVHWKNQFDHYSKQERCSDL

[8] = target: Histamine H1 receptor (Cavia porcellus) (UniProt P31389); assay: Antagonist activity at histamine H1 receptor in guinea pig terminal ileum at upto 10 uM; type: functional, tissue-based
Chain of Histamine H1 receptor (Cavia porcellus) (P31389 whole entry): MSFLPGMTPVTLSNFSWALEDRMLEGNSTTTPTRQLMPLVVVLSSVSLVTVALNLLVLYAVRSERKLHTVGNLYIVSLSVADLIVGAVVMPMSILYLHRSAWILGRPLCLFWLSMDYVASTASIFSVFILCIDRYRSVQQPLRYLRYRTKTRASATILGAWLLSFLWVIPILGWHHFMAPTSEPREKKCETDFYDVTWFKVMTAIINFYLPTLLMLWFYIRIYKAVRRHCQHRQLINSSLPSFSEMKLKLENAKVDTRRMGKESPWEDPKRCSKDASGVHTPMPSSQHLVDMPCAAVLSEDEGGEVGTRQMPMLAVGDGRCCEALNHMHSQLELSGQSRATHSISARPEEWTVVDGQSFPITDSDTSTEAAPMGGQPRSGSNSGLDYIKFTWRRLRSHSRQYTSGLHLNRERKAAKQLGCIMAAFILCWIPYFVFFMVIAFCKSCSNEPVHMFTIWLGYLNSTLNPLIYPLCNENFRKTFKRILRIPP
Procedure, shortened: (§4)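 Guinea-pig (250–350 g) terminal ileum (H1) suspended isometrically in Krebs–Henseleit at 37 °C, aerated 95% O2–5% CO2. Cumulative histamine curves (1 nM to 1 µM) run without and with compound up to 10 µM. pKB (apparent pA2) from Furchgott's equation; pD2′ from Van Rossum's equation when antagonism was non-surmountable.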

SK-N-MC [9] = assay: Cytotoxicity against human SK-N-MC cells at 10 uM after 6 hrs by MTT test; type: functional, cell-based; procedure, shortened: as §3
Histamine H3 receptor [10] = target: T1, Histamine H3 receptor; assay: Antagonist activity at human histamine H3 receptor expressed in SK-N-MC cells by CRE-mediated beta-galactosidase reporter gene assay administered 10 mins before (R)-alpha-methylhistamine challenge after 6 hrs; type: functional, cell-based
Procedure, shortened: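 SK-N-MC cells stably carrying human H3 and a β-galactosidase reporter. Compound added to medium, forskolin 5 min later, then (R)-α-methylhistamine 10 min after compound; 6 h at 37 °C. Cells lysed in phosphate assay buffer (pH 8) with 0.5% Triton and 40 mM β-mercaptoethanol; β-galactosidase read at 570 nm. Means of 4–6 experiments.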

Histamine H2 receptor = Histamine H2 receptor (Cavia porcellus, UniProt P47747); assay: (§5) Antagonist activity at histamine H2 receptor in guinea pig atrium assessed as changes in rate of spontaneous beat; type: functional, tissue-based, Cardiac atrium; procedure, shortened: as §2
Chain of Histamine H2 receptor (P47747 whole entry): as the sequence (P47747 whole entry) above

[11] = target: Histamine H1 receptor (Cavia porcellus) (UniProt P31389); assay: Antagonist activity at histamine H1 receptor in guinea pig terminal ileum; type: functional, tissue-based; procedure, shortened: as §4
[12] = target: Histamine H2 receptor (Cavia porcellus) (UniProt P47747); assay: Antagonist activity at histamine H2 receptor in guinea pig atrium assessed as changes in rate of spontaneous beat at upto 10 uM; type: functional, tissue-based; conditions: Cardiac atrium; procedure, shortened: as §2
[13] = target: Histamine H3 receptor (Cavia porcellus) (UniProt Q9JI35); assay: Antagonist activity at histamine H3 receptor in electrically-stimulated guinea pig ileum assessed as inhibition of (R)-alpha-methylhistamine-induced twitch contraction at upto 1 uM in presence of 1 uM mepyramine; type: functional, tissue-based; procedure, shortened: as §1
[14] = target: T3, Acetylcholinesterase (Rattus norvegicus); assay: Inhibition of acetylcholinesterase in Wistar rat brain homogenate at upto 1 to 100 uM by Ellman's method; type: tissue-based
Procedure, shortened: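 Male Wistar rat (150–200 g) brain homogenate in 0.1 M phosphate buffer (pH 8.0) with DTNB (5 mM) and compound at 1–100 µM. Reaction started at 37 °C by adding acetylthiocholine (75 mM solution) and stopped after 15 min with 4% formalin. 5-Thio-2-nitrobenzoate absorbance at 412 nm. Percent inhibition versus control; reported as pIC50.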

[15] = target: Histamine H2 receptor (Cavia porcellus) (UniProt P47747); assay: Antagonist activity at histamine H2 receptor in guinea pig atrium assessed as changes in rate of spontaneous beat at upto 0.1 uM; type: functional, tissue-based; conditions: Cardiac atrium; procedure, shortened: as §2
Acetylcholinesterase = target: T4, Acetylcholinesterase (Rattus norvegicus, UniProt P37136); assay: Inhibition of acetylcholinesterase in Wistar rat brain homogenate by Ellman's method; type: tissue-based
T4 sequence (P37136 whole entry): T3 sequence (whole entry)

[16] = target: Histamine H2 receptor (Cavia porcellus) (UniProt P47747); assay: Antagonist activity at histamine H2 receptor in guinea pig atrium assessed as changes in rate of spontaneous beat at upto 1 uM; type: functional, tissue-based; conditions: Cardiac atrium; procedure, shortened: as §2
Histamine H4 receptor [17] = target: T2, Histamine H4 receptor; assay: Displacement of [3H]histamine from human histamine H4 receptor expressed in SK-N-MC cells
[18] = target: Histamine H2 receptor (Cavia porcellus) (UniProt P47747); assay: as §5; type: functional, tissue-based; conditions: Cardiac atrium; procedure, shortened: as §2
[19] = target: Histamine H1 receptor (Cavia porcellus) (UniProt P31389); assay: Antagonist activity at histamine H1 receptor in guinea pig terminal ileum at upto 1 uM; type: functional, tissue-based; procedure, shortened: as §4

CN(C)Cc1ccc(-c2ccc(CN3CCCCC3)cc2)cc1
Ki (Histamine H3 receptor [1]): 2.19 nM
pKb [2]: 9.05
Activity [3]: inactive
Activity (SK-N-MC [4]): Not toxic
Activity (Histamine H4 receptor [5]): inactive
Ki (Histamine H3 receptor [6]): 1.32 nM
Activity [7]: inactive
Activity [8]: inactive
Activity (SK-N-MC [9]): Not toxic
pKb (Histamine H3 receptor [10]): 8.92

CCCN(CCC)Cc1ccc(-c2ccc(CN(CCC)CCC)cc2)cc1
Ki (Histamine H3 receptor [1]): 9.33 nM
pKb [2]: 8.78
Activity (SK-N-MC [4]): Not toxic
Ki (Histamine H3 receptor [6]): 3.16 nM
EC50 (Histamine H2 receptor): 3390 nM
pKb [11]: 5.54
Activity (SK-N-MC [9]): Not toxic
pKb (Histamine H3 receptor [10]): 7.8

CC(=O)N1CCN(Cc2ccc(-c3ccc(CN4CCN(C(C)=O)CC4)cc3)cc2)CC1
Activity (SK-N-MC [4]): Not toxic
Activity (Histamine H4 receptor [5]): inactive
Activity [12]: inactive
Activity [13]: inactive
Activity [7]: inactive
pD2 [11]: 4.81
Activity (SK-N-MC [9]): Not toxic
pKb (Histamine H3 receptor [10]): 6.7

CN(Cc1ccccc1)Cc1ccc(-c2ccc(CN3CCCCC3)cc2)cc1
Ki (Histamine H3 receptor [1]): 6.76 nM
inhibition [14]: 79%
pKb [2]: 7.34
Activity (SK-N-MC [4]): Not toxic
Activity (Histamine H4 receptor [5]): inactive
Activity [15]: inactive
Ki (Histamine H3 receptor [6]): 14.1 nM
pD2 [11]: 4.75
IC50 (Acetylcholinesterase): 3160 nM
Activity (SK-N-MC [9]): Not toxic
pKb (Histamine H3 receptor [10]): 7.98

CC1CCN(CCc2ccc(-c3ccc(CCN4CCC(C)CC4)cc3)cc2)CC1
Ki (Histamine H3 receptor [1]): 16.6 nM
pKb [2]: 7.43
Activity (SK-N-MC [4]): Not toxic
Activity (Histamine H4 receptor [5]): inactive
Activity [15]: inactive
Ki (Histamine H3 receptor [6]): 55 nM
Activity [7]: inactive
pKb [11]: 5.85
Activity (SK-N-MC [9]): Not toxic
pKb (Histamine H3 receptor [10]): 8.17

CN(Cc1ccc(-c2ccc(CN(C)C3CCCCC3)cc2)cc1)C1CCCCC1
inhibition [14]: 57%
pKb [2]: 7.45
Activity (SK-N-MC [4]): Not toxic
Activity [16]: inactive
pD2 [11]: 5.24
IC50 (Acetylcholinesterase): 1660 nM
Activity (SK-N-MC [9]): Not toxic
Ki (Histamine H4 receptor [17]): 6460 nM
pKb (Histamine H3 receptor [10]): 7.27

c1cc(-c2ccc(CCN3CCCCC3)cc2)ccc1CCN1CCCCC1
pKb [2]: 8.43
Activity (SK-N-MC [4]): Not toxic
Activity (Histamine H4 receptor [5]): inactive
pKb [18]: 6.38
Activity [7]: inactive
pKb [11]: 5.32
Activity (SK-N-MC [9]): Not toxic
pKb (Histamine H3 receptor [10]): 8.5

c1cc(-c2ccc(CN3CCCCC3)cc2)ccc1CN1CCCCC1
Ki (Histamine H3 receptor [1]): 3.39 nM
inhibition [14]: 82%
pKb [2]: 8.58
Activity (SK-N-MC [4]): Not toxic
Activity [12]: inactive
pD2 [11]: 4.84
IC50 (Acetylcholinesterase): 5890 nM
Activity (SK-N-MC [9]): Not toxic
Ki (Histamine H4 receptor [17]): 25100 nM
pKb (Histamine H3 receptor [10]): 8.77

CC1CC(C)CN(Cc2ccc(-c3ccc(CN4CCCCC4)cc3)cc2)C1 (centres undefined)
Ki (Histamine H3 receptor [1]): 0.871 nM
inhibition [14]: 91%
pKb [2]: 9.02
Activity [3]: inactive
Activity (SK-N-MC [4]): Not toxic
Activity (Histamine H4 receptor [5]): inactive
Ki (Histamine H3 receptor [6]): 2.4 nM
pKb [11]: 6.15
IC50 (Acetylcholinesterase): 2400 nM
Activity (SK-N-MC [9]): Not toxic
pKb (Histamine H3 receptor [10]): 8.48

N#Cc1ccc(OCc2ccc(-c3ccc(CN4CCCCC4)cc3)cc2)cc1
Ki (Histamine H3 receptor [1]): 75.9 nM
pKb [2]: 7.27
Activity (SK-N-MC [4]): Not toxic
Activity [16]: inactive
Activity (Histamine H4 receptor [5]): inactive
Ki (Histamine H3 receptor [6]): 70.8 nM
Activity [7]: inactive
Activity [8]: inactive
Activity (SK-N-MC [9]): Not toxic
pKb (Histamine H3 receptor [10]): 7.27

CC1CC(C)CN(Cc2ccc(-c3ccc(CN4CC(C)CC(C)C4)cc3)cc2)C1 (centres undefined)
Activity (SK-N-MC [4]): Not toxic
Activity [12]: inactive
Activity [7]: inactive
pD2 [11]: 5.08
Activity (SK-N-MC [9]): Not toxic
Ki (Histamine H4 receptor [17]): 13800 nM
pKb (Histamine H3 receptor [10]): 6.19

CCCCCNCc1ccc(-c2ccc(CNCCCCC)cc2)cc1
Activity (SK-N-MC [4]): Not toxic
Activity [19]: inactive
Activity [16]: inactive
Activity [13]: inactive
Activity [7]: inactive
Activity (SK-N-MC [9]): Not toxic
Ki (Histamine H4 receptor [17]): 6460 nM
pKb (Histamine H3 receptor [10]): 6.51

c1cc(-c2ccc(CNC3CCCCC3)cc2)ccc1CNC1CCCCC1
inhibition [14]: 70%
pKb [2]: 5.82
Activity (SK-N-MC [4]): Not toxic
Activity [19]: inactive
Activity [16]: inactive
Activity (Histamine H4 receptor [5]): inactive
IC50 (Acetylcholinesterase): 5130 nM
Activity (SK-N-MC [9]): Not toxic
pKb (Histamine H3 receptor [10]): 6.54
